Laboratory results taken from ChEMBL document CHEMBL1134675, “17 alpha-O-(aminoalkyl)oxime derivatives of 3 beta,14 beta-dihydroxy-5 beta-androstane and 3 beta-hydroxy-14-oxoseco-D-5 beta-androstane as inhibitors of Na(+),K(+)-ATPase at the digitalis receptor” (J Med Chem, 2001).

Columns and labels:
Cavia porcellus = organism: Cavia porcellus; assay: In vitro increase in contractile force of the guine pig atrium.; type: functional, organism-based; details: Cardiac atrium
Procedure, shortened: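 Left atria from male guinea pigs (300-500 g) in organ baths of bicarbonate salt solution with glucose and sucrose, 95% O2/5% CO2, 32 °C, 500 mg resting tension. Field-stimulated at 1 Hz (1 ms, twice threshold voltage). After 60 min equilibration, cumulative concentrations added, each held until maximal response or arrhythmia. Read-out: maximal increase in contractile force; EC50 from concentration–response curves.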

[1] = molecular target: Sodium/potassium-transporting ATPase; assay: Binding affinity towards Na+,K+ -ATPase isolated from dog kidney.; type: protein-complex assay, Canis lupus familiaris
Procedure, shortened: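 Displacement of specific [3H]ouabain binding from the Na+,K+-ATPase receptor, enzyme isolated from dog kidney and purified per Jørgensen. Means of two to three separate experiments in duplicate.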

Row | Structure (SMILES) | EC50 (Cavia porcellus) | IC50 [1]
1 | C[C@]12CC[C@H](O)C[C@H]1CC[C@@H]1[C@@H]2CC[C@]2(C)[C@@H](C3=CC(=O)OC3)CC[C@]12O [DIGITOXIGENIN] | 570 nM | –
2 | C[C@]12CC[C@H](O)C[C@H]1CC[C@@H]1[C@@H]2CC[C@]2(C)[C@H](/C=N/OCCCCN)CC[C@]12O | – | 1000 nM
3 | C[C@]12CC[C@H](O)C[C@H]1CC[C@@H]1[C@@H]2CC[C@]2(C)[C@H](C/C=N/OCCCCN)CC[C@]12O | – | 800 nM
4 | C[C@@H](C/C=N/OCCN)[C@@]1(C)CCC2C(CC[C@@H]3C[C@@H](O)CC[C@]23C)C1=O (stereo not given in full) | – | 100 nM
5 | C[C@@H](C/C=N/OCCN(C)C)[C@@]1(C)CCC2C(CC[C@@H]3C[C@@H](O)CC[C@]23C)C1=O (stereo not given in full) | 3000 nM | 130 nM
6 | CC[C@@H](C/C=N/OCCN)[C@@]1(C)CCC2C(CC[C@@H]3C[C@@H](O)CC[C@]23C)C1=O (stereo not given in full) | 1500 nM | 40 nM
7 | CC[C@H](/C=N/OCCN(C)C)[C@@]1(C)CCC2C(CC[C@@H]3C[C@@H](O)CC[C@]23C)C1=O (stereo not given in full) | – | 4000 nM
8 | C[C@]12CC[C@H](O)C[C@H]1CC[C@@H]1[C@@H]2CC[C@]2(C)[C@H](/C=N/OCCCN)CC[C@]12O | 18000 nM | 400 nM
9 | CN(C)CCO/N=C/[C@@H]1CC[C@]2(O)[C@@H]3CC[C@@H]4C[C@@H](O)CC[C@]4(C)[C@H]3CC[C@]12C | – | 1600 nM
10 | CC[C@H](C/C=N/OCCN(C)C)[C@@]1(C)CCC2C(CC[C@@H]3C[C@@H](O)CC[C@]23C)C1=O (stereo not given in full) | – | 800 nM
11 | C[C@]12CC[C@H](O)C[C@H]1CC[C@@H]1[C@@H]2CC[C@]2(C)[C@H](C/C=N/OCCN)CC[C@]12O | 3500 nM | 50 nM
12 | CN(C)CCO/N=C/C[C@@H]1CC[C@]2(O)[C@@H]3CC[C@@H]4C[C@@H](O)CC[C@]4(C)[C@H]3CC[C@]12C | – | 250 nM
13 | CC[C@@H](C/C=N/OCCN(C)C)[C@@]1(C)CCC2C(CC[C@H]3C[C@@H](O)CC[C@]23C)C1=O (stereo not given in full) | – | 250 nM
14 | CCC[C@@H](C/C=N/OCCN)[C@@]1(C)CCC2C(CC[C@@H]3C[C@@H](O)CC[C@]23C)C1=O (stereo not given in full) | 5600 nM | 200 nM
15 | CC[C@@H](/C=N/OCCN(C)C)[C@@]1(C)CCC2C(CC[C@H]3C[C@@H](O)CC[C@]23C)C1=O (stereo not given in full) | – | 500 nM
16 | C[C@]12CC[C@H](O)C[C@H]1CC[C@@H]1[C@@H]2CC[C@]2(C)[C@H](/C=N/OCCN)CC[C@]12O | – | 400 nM
17 | CC[C@@H](C/C=N/OCCN)[C@@]1(C)CCC2C(CC[C@H]3C[C@@H](O)CC[C@]23C)C1=O (stereo not given in full) | – | 160 nM
18 | C[C@]12CC[C@H](O)C[C@H]1CC[C@@H]1[C@@H]2CC[C@]2(C)[C@H](C/C=N/OCCCN)CC[C@]12O | – | 200 nM
19 | CC[C@@H](C/C=N/OCCN(C)C)[C@@]1(C)CCC2C(CC[C@@H]3C[C@@H](O)CC[C@]23C)C1=O (stereo not given in full) | 2000 nM | 100 nM
